According to ChEMBL document CHEMBL1208768, “Synthesis, selective anti-Helicobacter pylori activity, and cytotoxicity of novel N-substituted-2-oxo-2H-1-benzopyran-3-carboxamides” (Bioorg Med Chem Lett, 2010):
In brackets after ≈: the same amount, converted by molar mass. Activity calls are given as the source filed them. No cut-off for these calls is given here.

Experiments:
[1] = tested on: Klebsiella aerogenes; assay: Antibacterial activity against Enterobacter aerogenes after 18 to 22 hrs by broth microdilution method; format: functional
How it was run: (§1)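 Clinical respiratory-tract isolates from patients, subcultured for purity and identified conventionally. Broth microdilution per NCCLS in Mueller–Hinton II broth; each plate had growth controls (bacteria, no compound) and medium-only controls. Incubation 18–22 h at 35 °C. MIC taken as the lowest concentration giving complete growth inhibition by unaided eye.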

[2] = tested on: AGS; assay: Antiinflammatory activity in human AGS cells assessed as inhibition of IL-8 production at 0.5 ug/mL after 24 hrs; format: functional, cell-based
How it was run: (§2)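 AGS gastric adenocarcinoma cells were grown in F-12K with 10% FBS. They were seeded at 1 × 10⁵/mL for 24 h, preincubated 1 h with compound at 5 or 0.5 µg/mL, then exposed to H. pylori.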

[3] = tested on: Pichia kudriavzevii; assay: Antifungal activity against Candida krusei after 24 hrs by broth microdilution method; format: functional
How it was run: (§3)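 Candida isolates from respiratory-tract specimens, tested by NCCLS broth microdilution in Sabouraud dextrose broth. Serial compound dilutions inoculated to 10³/mL, with fungus-only and medium-only controls. Incubated 24 h at 37 °C. MIC was the lowest concentration with complete visible growth inhibition.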

[4] = tested on: Candida albicans; assay: Antifungal activity against Candida albicans after 24 hrs by broth microdilution method; format: functional; how it was run: as §3
[5] = tested on: Enterobacter; assay: Antibacterial activity against Enterobacter after 18 to 22 hrs by broth microdilution method; format: functional; how it was run: as §1
[6] = tested on: Klebsiella pneumoniae; assay: Antibacterial activity against Klebsiella pneumoniae after 18 to 22 hrs by broth microdilution method; format: functional; how it was run: as §1
[7] = tested on: Staphylococcus haemolyticus; assay: Antibacterial activity against Staphylococcus haemolyticus after 18 to 22 hrs by broth microdilution method; format: functional; how it was run: as §1
[8] = tested on: Klebsiella oxytoca; assay: Antibacterial activity against Klebsiella oxytoca after 18 to 22 hrs by broth microdilution method; format: functional; how it was run: as §1
[9] = tested on: Proteus vulgaris; assay: Antibacterial activity against Proteus vulgaris after 18 to 22 hrs by broth microdilution method; format: functional; how it was run: as §1
[10] = tested on: Escherichia coli; assay: Antibacterial activity against Escherichia coli after 18 to 22 hrs by broth microdilution method; format: functional; how it was run: as §1
[11] = tested on: Staphylococcus hominis; assay: Antibacterial activity against Staphylococcus hominis after 18 to 22 hrs by broth microdilution method; format: functional; how it was run: as §1
[12] = tested on: Staphylococcus aureus; assay: Antibacterial activity against Staphylococcus aureus after 18 to 22 hrs by broth microdilution method; format: functional; how it was run: as §1
[13] = tested on: Citrobacter freundii; assay: Antibacterial activity against Citrobacter freundii after 18 to 22 hrs by broth microdilution method; format: functional; how it was run: as §1
[14] = tested on: [Candida] sake; assay: Antifungal activity against Candida sake after 24 hrs by broth microdilution method; format: functional; settings: Fermentozyma sake; how it was run: as §3
[15] = Solubility of the compound in DMSO at 0.0039 to 128 ug/mL; format: physicochemical
[16] = tested on: Enterococcus faecalis; assay: Antibacterial activity against Streptococcus faecalis after 18 to 22 hrs by broth microdilution method; format: functional; how it was run: as §1
[17] = tested on: Staphylococcus epidermidis; assay: Antibacterial activity against Staphylococcus epidermidis after 18 to 22 hrs by broth microdilution method; format: functional; how it was run: as §1
[18] = tested on: AGS; assay: Antiinflammatory activity in human AGS cells assessed as inhibition of IL-8 production at 5 ug/mL after 24 hrs; format: functional, cell-based; how it was run: as §2
[19] = tested on: Helicobacter pylori; assay: Antibacterial activity against metronidazole-resistant Helicobacter pylori isolate 18 after 72 hrs by agar dilution method; format: functional; settings: isolate 18, 72 h
How it was run: (§4)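 H. pylori clinical isolates (ATCC 43504 control each session) stored at -80 °C and subcultured twice on Columbia agar with 10% horse serum and 0.25% yeast extract. Suspensions of 0.5 McFarland were spotted by Steer's replicator at about 5 × 10⁵ CFU/spot onto agar with twofold compound dilutions. Plates were incubated 72 h at 37 °C in 10% CO₂. MIC was the lowest concentration without visible growth.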

[20] = Cytotoxicity against human EAhy926 cells assessed as cell survival at 0.05 ug/mL after 24 hrs by trypan blue exclusion assay; format: cell-based, EA.hy 926; settings: read-out: Survival
How it was run: (§5)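 EAhy cells in DMEM (high glucose) with 10% FBS, at 1 × 10⁵/mL in exponential growth and 60–70% confluent, were exposed 24 h at 37 °C to compounds from DMSO stocks (final DMSO ≤0.5%). Controls were cells alone or with DMSO, and 1 mM sodium nitroprusside as positive control. Cells were scraped, mixed 1:1 with 0.4% Trypan blue and counted on a hemocytometer by two operators. Result given as % viable cells.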

[21] = tested on: Helicobacter pylori; assay: Antibacterial activity against metronidazole-resistant Helicobacter pylori isolate 1 after 72 hrs by agar dilution method; format: functional; settings: isolate 1, 72 h; how it was run: as §4
[22] = Cytotoxicity against human EAhy926 cells assessed as cell survival at 0.5 ug/mL after 24 hrs by MTT assay; format: cell-based, EA.hy 926; settings: read-out: Survival
[23] = Cytotoxicity against human EAhy926 cells assessed as cell survival at 5 ug/mL after 24 hrs by trypan blue exclusion assay; format: cell-based, EA.hy 926; settings: read-out: Survival; how it was run: as §5
[24] = tested on: Helicobacter pylori; assay: Antibacterial activity against metronidazole-resistant Helicobacter pylori isolate 20 after 72 hrs by agar dilution method; format: functional; settings: isolate 20, 72 h; how it was run: as §4
[25] = Cytotoxicity against human EAhy926 cells assessed as cell survival at 5 ug/mL after 24 hrs by MTT assay; format: cell-based, EA.hy 926; settings: read-out: Survival
[26] = Cytotoxicity against human EAhy926 cells assessed as cell survival at 50 ug/mL after 24 hrs by trypan blue exclusion assay; format: cell-based, EA.hy 926; settings: read-out: Survival; how it was run: as §5
[27] = tested on: Helicobacter pylori; assay: Antibacterial activity against metronidazole-resistant Helicobacter pylori NCTC 11637 after 72 hrs by agar dilution method; format: functional; settings: NCTC 11637, 72 h; how it was run: as §4
[28] = tested on: Helicobacter pylori; assay: Antibacterial activity against metronidazole-resistant Helicobacter pylori isolate 8 after 72 hrs by agar dilution method; format: functional; settings: isolate 8, 72 h; how it was run: as §4
[29] = Cytotoxicity against human EAhy926 cells assessed as cell survival at 0.5 ug/mL after 24 hrs by trypan blue exclusion assay; format: cell-based, EA.hy 926; settings: read-out: Survival; how it was run: as §5
[30] = tested on: Helicobacter pylori; assay: Antibacterial activity against Helicobacter pylori ATCC 43504 clinical isolates after 72 hrs by agar dilution method; format: functional; settings: ATCC 43504, 72 h
How it was run: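 Agar dilution per NCCLS. Twenty clinical strains from duodenal ulcer or gastritis patients, with ATCC 43504 as control in each session, were subcultured twice on Columbia agar plus 10% horse serum and 0.25% yeast extract (72 h, 37 °C, 10% CO₂). Inoculum of 0.5 McFarland in Wilkins Chalgren broth, about 5 × 10⁵ CFU/spot by Steer's replicator. Plates held twofold compound dilutions down to 0.0039 µg/mL and were incubated 72 h at 37 °C, 10% CO₂. MIC was the lowest concentration inhibiting visible growth.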

[31] = tested on: AGS (Homo sapiens); assay: Cytotoxicity against human AGS cells assessed as cell survival at 50 ug/mL after 24 hrs by MTT assay

SMILES	MIC [1] [µg/mL]	inhibition [2]	MIC [3] [µg/mL]	MIC [4] [µg/mL]	MIC [5] [µg/mL]	MIC [6] [µg/mL]	MIC [7] [µg/mL]	MIC [8] [µg/mL]	MIC [9] [µg/mL]	MIC [10] [µg/mL]	MIC [11] [µg/mL]	MIC [12] [µg/mL]	MIC [13] [µg/mL]	MIC [14] [µg/mL]	MIC [16] [µg/mL]	MIC [17] [µg/mL]	inhibition [18]	MIC [19] [µg/mL]	viability at 24 h, 0.05 ug/mL [20] [%]	MIC [21] [µg/mL]	other results
CCOC(=O)c1ccc(NC(=O)c2cc3ccc(OC)cc3oc2=O)cc1	> 128	inactive	> 128	> 128	> 128	> 128	> 128	> 128	> 128	> 128	> 128	> 128	> 128	> 128	> 128	> 128	inactive				solubility [15]: Insoluble
CCOC(=O)c1ccc(NC(=O)c2cc3ccc(O)cc3oc2=O)cc1	> 128	inactive	> 128	> 128	> 128	> 128	> 128	> 128	> 128	> 128	> 128	> 128	> 128	> 128	> 128	> 128	inactive	8 (≈ 22.6 µM)	96	8 (≈ 22.6 µM)	viability at 24 h, 0.5 ug/mL [22]: 99%; viability at 24 h, 5 ug/mL [23]: 92%; MIC [24]: 2 µg/mL (≈ 5.66 µM); viability at 24 h, 5 ug/mL [25]: 82%; viability at 24 h, 50 ug/mL [26]: 64%; MIC [27]: 8 µg/mL (≈ 22.6 µM); MIC [28]: 4 µg/mL (≈ 11.3 µM); viability at 24 h, 0.5 ug/mL [29]: 95%; MIC50 [30]: 8 µg/mL (≈ 22.6 µM); MIC90 [30]: 8 µg/mL (≈ 22.6 µM); viability at 24 h, 50 ug/mL [31]: 78%
CCOC(=O)c1ccc(NC(=O)c2cc3cc(O)ccc3oc2=O)cc1	> 128	inactive	> 128	> 128	> 128	> 128	> 128	> 128	> 128	> 128	> 128	> 128	> 128	> 128	> 128	> 128	inactive	8 (≈ 22.6 µM)	93	4 (≈ 11.3 µM)	viability at 24 h, 0.5 ug/mL [22]: 99%; viability at 24 h, 5 ug/mL [23]: 80%; MIC [24]: 2 µg/mL (≈ 5.66 µM); viability at 24 h, 5 ug/mL [25]: 99%; viability at 24 h, 50 ug/mL [26]: 77%; MIC [27]: 8 µg/mL (≈ 22.6 µM); MIC [28]: 2 µg/mL (≈ 5.66 µM); viability at 24 h, 0.5 ug/mL [29]: 83%; MIC50 [30]: 4 µg/mL (≈ 11.3 µM); MIC90 [30]: 8 µg/mL (≈ 22.6 µM); viability at 24 h, 50 ug/mL [31]: 82%
CCOC(=O)c1ccc(NC(=O)c2cc3cc(C)ccc3oc2=O)cc1	> 128	inactive	> 128	> 128	> 128	> 128	> 128	> 128	> 128	> 128	> 128	> 128	> 128	> 128	> 128	> 128	inactive	2 (≈ 5.69 µM)	80	8 (≈ 22.8 µM)	viability at 24 h, 0.5 ug/mL [22]: 99%; viability at 24 h, 5 ug/mL [23]: 59%; MIC [24]: 2 µg/mL (≈ 5.69 µM); viability at 24 h, 5 ug/mL [25]: 81%; viability at 24 h, 50 ug/mL [26]: 14%; MIC [27]: 4 µg/mL (≈ 11.4 µM); MIC [28]: 8 µg/mL (≈ 22.8 µM); viability at 24 h, 0.5 ug/mL [29]: 77%; MIC50 [30]: 4 µg/mL (≈ 11.4 µM); MIC90 [30]: 8 µg/mL (≈ 22.8 µM); viability at 24 h, 50 ug/mL [31]: 63%
CCOC(=O)c1ccc(NC(=O)c2cc3cc(Br)cc(Cl)c3oc2=O)cc1	> 128	inactive	> 128	> 128	> 128	> 128	> 128	> 128	> 128	> 128	> 128	> 128	> 128	> 128	> 128	> 128	inactive	8 (≈ 17.8 µM)	94	8 (≈ 17.8 µM)	viability at 24 h, 0.5 ug/mL [22]: 98%; viability at 24 h, 5 ug/mL [23]: 71%; MIC [24]: 8 µg/mL (≈ 17.8 µM); viability at 24 h, 5 ug/mL [25]: 75%; viability at 24 h, 50 ug/mL [26]: 58%; MIC [27]: 16 µg/mL (≈ 35.5 µM); MIC [28]: 4 µg/mL (≈ 8.88 µM); viability at 24 h, 0.5 ug/mL [29]: 86%; MIC50 [30]: 8 µg/mL (≈ 17.8 µM); MIC90 [30]: 16 µg/mL (≈ 35.5 µM); viability at 24 h, 50 ug/mL [31]: 64%
